Screens (PubChem BioAssay)
Sampled rows, rich in hits. Any-hit rate of the full collection: about 2.5%.
SR-BI HDL uptake = inhibitors of mouse SR-BI mediated HDL lipid uptake | Q61009 | ldlA[mSR-BI] CHO cells, DiI-HDL uptake fluorescence, 3 h | inhibition, % at 12.5 µM | actives 0.96% (n = 320,000) | AID 488896;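 active = mean replicate inhibition of at least 70% and a set share of replicates each scoring 70 or more; inconclusive = meets just one of the two criteria; inactive = fails both criteria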;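 also: 0% = median of neutral control wells and 100% = median of positive control wells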
Target sequence (Q61009 whole entry, looked up): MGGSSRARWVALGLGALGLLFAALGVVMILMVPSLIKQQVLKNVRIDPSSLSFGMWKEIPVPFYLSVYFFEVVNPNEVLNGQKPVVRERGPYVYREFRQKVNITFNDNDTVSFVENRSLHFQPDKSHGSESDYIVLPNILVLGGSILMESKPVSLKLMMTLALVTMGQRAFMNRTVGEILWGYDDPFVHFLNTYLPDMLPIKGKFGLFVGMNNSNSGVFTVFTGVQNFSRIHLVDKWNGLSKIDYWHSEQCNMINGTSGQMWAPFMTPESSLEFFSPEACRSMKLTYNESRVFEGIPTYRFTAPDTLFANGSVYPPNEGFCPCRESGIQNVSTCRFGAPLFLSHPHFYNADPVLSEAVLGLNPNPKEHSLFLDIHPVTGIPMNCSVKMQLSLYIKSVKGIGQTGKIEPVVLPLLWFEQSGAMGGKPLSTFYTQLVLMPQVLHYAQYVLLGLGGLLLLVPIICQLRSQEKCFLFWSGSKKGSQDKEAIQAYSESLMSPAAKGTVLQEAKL
H9c2 TAG inh = triacylglycerol accumulation inhibition; inhibition, % at 12.5 µM; H9c2 cells, Nile Red lipid (TAG) fluorescence; cells loaded with 200 µM oleic acid; AID 651582; actives 0.66% (n = 230,000);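 active = pattern-corrected inhibition of lipid staining of at least 50% with the nuclear-stain viability signal not falling by more than 50%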;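 also: 0% = DMSO wells and 100% = triacsin C control wells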
Vif imaging = HIV Vif inhibition. actives 0.35% (n = 340,000). inhibition, % at 7.49 µM. HEK293T cells, Vif self-association by quenched fluorescence, imaging, 24 h. AID 602346; in the data active = inhibition above about 50%, passing the limit was not always enough; inconclusive = no clear call, values can overlap the other calls; inactive = below about 31%
SMARCA2 activ = SMARCA2 function activation, primary screen | actives 1% (n = 370,000) | activation, % at 9.1 µM | AID 652017 | MG213 cells, MMTV-luciferase reporter, dexamethasone, overnight; in the data active = activation above about 7.8%;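 also: 0% = vehicle wells and 100% = reference activator wells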
SR-BI DiI-HDL act = SR-BI HDL lipid transfer activation; activation, % at 12.5 µM; AID 504775; actives 0.096% (n = 320,000); CHO ldlA[mSR-BI] cells, DiI-HDL uptake fluorescence, 3 h; 100 = double the neutral-control signal;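 active = mean replicate activation of at least 60% and every replicate at or above 60%; inconclusive = mean or all-replicate condition met, but not both; inactive = mean below 60% and not all replicates reaching 60%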;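 also: 0% = median plate neutral-control signal and 100% = twice that signal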
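Test system: SR-BI-overexpressing, LDLR-lacking CHO cells. Measured by: DiI fluorescence, bottom read. Medium: Ham's F12 with 0.5% BSA, HEPES 25 mM, pH 7.4. Timing: 3 h uptake period with compound, 37 °C.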
DiI quench = counter-screen for SR-BI lipid transfer inhibitors: DiI fluorescence quenchers; shares compounds with SR-BI HDL uptake; cell-free DiI-HDL fluorescence quenching, 30 min; AC50, µM (series often up to 35 µM), for inactives: top-dose activity change, negative = quenching; actives 20% (n = 470); AID 540326;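 active = quenching, a falling signal, with AC50 below a set limit tied to the top valid dose, actives reach about 32 µM in these data; inconclusive = no clear call, values can overlap the other calls; inactive = rising signal, and the rest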
TAG conf = confirmation of triacylglycerol accumulation inhibitors | shares compounds with H9c2 TAG inh | H9c2 lipid accumulation, Nile Red fluorescence; cells loaded with 200 µM oleic acid | inhibition, % at 12.5 µM | actives 71% (n = 990);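 active = mean inhibition across replicates of 40% or more; inactive = mean inhibition below 40%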;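 also: plate controls were DMSO only wells for no effect and Triacsin C treated wells for full effect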
SMARCA2 act conf = SMARCA2 activation, confirmation screen | shares compounds with SMARCA2 activ | activation, % at 9.1 µM | MG213 cells, MMTV-luciferase with dexamethasone, luminescence, overnight; MG213 cells expressing E1A, Rb sequestered; DMSO wells 0%, reference activator 100% | AID 652260 | actives 30% (n = 3,500);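 active = activation above its plate's cutoff, the mean activation of tested wells plus 3 SD, cut at about 7.9% in these data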
VP16 Luc act = activates GAL4-VP16 luciferase, flagging SMARCA2 activator hits; shares compounds with SMARCA2 activ; HEK293 GAL4-VP16 pG5luc reporter, luciferase luminescence; scaled: DMSO wells 0%, SAHA wells 100%; activation, % at 9.1 µM; actives 41% (n = 3,500); AID 686939;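 active = activation above the solvent-only control well mean plus 3 SD, averaged across control plates, cut at about 5.2% in these data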
* marks the source's active call; other numbers are inactive results; i = inactive; ? = inconclusive; . = no result given.

SMILES	SR-BI HDL uptake	H9c2 TAG inh	Vif imaging	SMARCA2 activ	SR-BI DiI-HDL act	DiI quench	others
COc1ccccc1NS(=O)(=O)c1cc(NC(=O)/C=C/c2cccs2)ccc1N1CCOCC1	13	54*	2	18*	-13	.	TAG conf=32;SMARCA2 act conf=9.2*;VP16 Luc act=3
CC(C)(C)S(=O)(=O)N1C[C@H]2CC(=O)C(CCO)=C2[C@@H]1CCO	.	.	.	0	.	.
O=C(CCCSCCCC(=O)NN=Cc1ccccc1)NN=Cc1ccccc1	33	-4	-8	-2	-33	.
CSCc1cc(N2CCOCC2)nc(-c2ccccc2)n1	7	7	2	-1	-7	.
CCOCCOC(=O)c1[nH]c2c(c1C)C(=O)CC(c1cccs1)C2 (stereo not given)	75*	53*	0	-1	-75	-1%	TAG conf=50*
Cc1cc(C)cc(NC(=O)CCc2c(C)nn(-c3ccc(N4CCCCC4)nn3)c2C)c1	79*	.	-6	11*	-79	-3%	SMARCA2 act conf=3;VP16 Luc act=6.3*
COc1ccccc1C(=O)Nc1cc(C)c(OCC(=O)N2CCOCC2)c(C)c1	54	-1	5	-2	-54	.
CC(=O)Nc1c(I)c(C(=O)N[C@H]2C(O)O[C@H](CO)[C@@H](O)[C@@H]2O)c(I)c(N(C)C(C)=O)c1I (stereo not given in full)	-1	8	-9	-1	1	-1%
COC(=O)[C@]12C[C@H](CC(=O)N3CCCC3)C(=O)N(Cc3ccc4c(c3)OCO4)C1=C[C@H](C(C)(C)C)O[C@@H]2C	.	.	.	-9	.	.
COc1ccc(NC(=O)CN2CCN(CC(=O)Nc3ccc(OC)c(OC)c3)CC2)cc1	?	12	2	0	-72	-2%
O=C(N[C@H](C(=O)N1CCC[C@H]1C(=O)NC1CCCC1)c1ccccc1)c1ccc(Cl)cc1Cl	.	.	.	-2	.	.
COC(=O)[C@@]1(Cc2ccc(F)cc2)[C@H]2c3cc(C(=O)N4CCCC4)n(CCCNc4ncc(C(F)(F)F)cc4Cl)c3C[C@H]2CN1C(=O)c1ccccc1	30	78*	10	.	-30	-1%	TAG conf=98*
O=C(Nc1ccccc1F)c1ccc2c(c1)CCN2S(=O)(=O)c1ccccc1	53	.	-6	-1	-53	-1%
COc1ccc(N(CC(=O)NC2CCCC2)C(=O)Cn2nnc(-c3ccc(OC)c(OC)c3)n2)cc1	80*	-14	-3	-4	-80	-4%
C[C@@H]1[C@@H](O)C[C@@]2(C[C@H](O)c3cc(Cl)ccc3O2)O[C@H]1c1ccccc1Cl	.	.	.	-4	.	.
O=C(NNC(=O)c1cc2ccccc2o1)c1ccncc1	-15	4	1	-2	15	.
CC(C)(C)C(=O)c1c(N)[nH]c(C(=O)c2ccccc2)c1-c1ccccc1	.	.	.	-1	.	.
COCCN(C(=O)COC(=O)c1cccc2ccccc12)c1c(N)n(Cc2ccccc2)c(=O)[nH]c1=O	-2	2	7	3	2	.
COC(=O)c1ccc(-c2cccc(CN3CCN(c4ncc(Cc5ccccc5)cn4)CC3)c2)cc1	.	.	.	-2	.	.
O=C(C1=COCCO1)N(Cc1nnc(-c2ccccc2Cl)o1)C1CC1	?	-3	-7	-3	-75	-3%
COc1cc(-c2ccc3oc(-c4cccc(C)c4)c(C#CC4(O)CCCCC4)c3c2)cc(OC)c1OC	68	51*	-1	-1	-68	.	TAG conf=53*
COc1cc(-c2cc(NC=O)c3ncc(-c4ccc(C(C)=O)cc4)n3c2)cc(OC)c1OC	.	2	.	4	.	.
COC(=O)[C@]1(CC(C)C)N[C@H](c2ccc(-c3cccc(Cl)c3)cc2)[C@@H]2C(=O)N(C)C(=O)[C@@H]21	74*	61*	-3	-1	-74	-1%	TAG conf=36
CC(=O)Nc1ccc(CN(C)c2c(C)nc3ccc(C(=O)N(C)Cc4ccccc4)cn23)cc1	.	-7	11	0	.	.
O=C(CCl)NCCCCCCCCCNC(=O)CCl	-12	.	4	8.8*	12	.	SMARCA2 act conf=7;VP16 Luc act=-1
SMILES	SR-BI HDL uptake	H9c2 TAG inh	Vif imaging	SMARCA2 activ	SR-BI DiI-HDL act	DiI quench	others
COC(=O)c1ccc(Cn2ccc3ccc(-c4ccc5ccn(Cc6ccc(C(=O)OC)cc6)c5c4)cc32)cc1	.	.	.	-2	.	.
COc1ccc(-c2nc(-c3ccc4c(c3)OCO4)[nH]c2-c2ccc(OC)cc2)cc1	105*	.	-10	-5	-105	2.7µM*
Cc1nc2ccc(S(=O)(=O)NCC(=O)N(C)Cc3ccccc3F)cc2s1	.	.	.	-2	.	.
Cc1c(C(=O)N2CC3(CC(c4cccc(NC(=O)CC(c5ccccc5)c5ccccc5)c4)=NO3)C[C@@H]2C(N)=O)cc([N+](=O)[O-])cc1[N+](=O)[O-] (stereo not given in full)	14	54*	-2	1	-14	i	TAG conf=43*
COc1ccc(C2/C=C\CN(S(=O)(=O)c3ccc(-c4ccccc4)cc3)CC(=O)N2Cc2ccc(F)cc2)cc1 (stereo not given)	81*	-17	-1	0	-81	-5%
CCOC(=O)CSc1c(-c2ccc(Cl)cc2)[nH]c2ccccc12	75*	.	3	-3	-75	-12%
CS(=O)(=O)N1CCc2cc(-c3csc(NC(=O)Cc4ccccc4)n3)ccc21	?	.	-8	-5	-75	-2%
